≈ marks a conversion by molar mass, not a printed value. Calls of active or inactive are those of the source. No cut-off for these calls is given here.
Assays:
[1] = test system: Lipaphis erysimi; experiment: Insecticidal activity against Lipaphis erysimi (mustard aphids) assessed as increase in mortality at 50 to 200 mg/L after 24 to 48 hr; format: functional, organism-based
Summary of the method: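 Apterous adult Lipaphis erysimi reared on mustard leaves. Leaf discs carrying 30–50 aphids dipped 3 s in aqueous suspensions (10 g/L DMSO/acetone stock, 0.5% emulsifier) at 50, 100, 200 mg/L final, blotted, held at 25 ± 1 °C and 50–60% RH. Mortality scored at 24 and 48 h, corrected against solvent control. Triplicate; LC50/LC90 by probit–log concentration regression.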

[2] = test system: Culex quinquefasciatus; experiment: Insecticidal activity against fourth-instar larval stage of Culex quinquefasciatus assessed as increase in mortality at 50 to 100 mg/L after 24 hr; format: functional, organism-based
Summary of the method: (§1)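 Early 4th-instar Culex pipiens quinquefasciatus larvae, 20 per bowl in 10 mL test solution. Compounds taken from a 10 g/L DMSO/acetone stock into water with 0.5% Tween-80 (final 1, 10, 50, 100 mg/L), held at 27 °C. Dead larvae, those unable to reach the surface on shaking, counted at 0, 2, 12 and 24 h. Abbott-corrected against solvent control, triplicate; LC50/LC90 by probit regression.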

[3] = test system: Culex quinquefasciatus; experiment: Insecticidal activity against fourth-instar larval stage of Culex quinquefasciatus assessed as increase in mortality after 2 to 24 hr; format: functional, organism-based; summary of the method: as §1
[4] = test system: Culex quinquefasciatus; experiment: Insecticidal activity against fourth-instar larval stage of Culex quinquefasciatus assessed as mortality at 1 mg/L after 24 hr; format: functional
Summary of the method: (§2)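 Early 4th-instar Culex pipiens quinquefasciatus from laboratory cultures, 20 per bowl in 10 mL test solution at 27 °C. Compounds from a 10 g/L DMSO–acetone stock suspended in water with 0.5% Tween-80 to 1, 10, 50 or 100 mg/L final. Dead larvae, those unable to reach the surface on shaking, counted at 0, 2, 12 and 24 h. Abbott-corrected against solvent control; triplicate; probit analysis.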

[5] = test system: Sf9; experiment: Cytotoxicity against Spodoptera frugiperda (fall armyworm) Sf9 cells assessed as growth inhibition at 1 to 200 mg/L after 6 to 24 hr by MTT assay; format: functional, cell-based
Summary of the method: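 Sf9 insect cells grown at 27 °C in TC-199-MK with 10% FCS, L-glutamine and penicillin–streptomycin–neomycin. Log-phase cells exposed to compounds (DMSO stock, 1% final solvent), 6, 12 or 24 h. MTT (5 mg/mL stock) added for a further 3 h, formazan dissolved in DMSO, A570 read. Inhibition = (A control − A treated)/A control ×100. Solvent-only control, triplicate.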

[6] = test system: Lipaphis erysimi; experiment: Insecticidal activity against Lipaphis erysimi (mustard aphids) assessed as mortality at 200 mg/L after 48 hr; format: functional; conditions: in Brassica
Summary of the method: (§3)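 Apterous adult Lipaphis erysimi reared on mustard leaves. Compounds from a 10 g/L DMSO–acetone stock suspended in water with 0.5% emulsifier to 50, 100 or 200 mg/L. Leaf discs carrying 30–50 aphids were dipped 3 s and blotted, then held at 25 ± 1 °C and 50–60% RH. Mortality scored at 24 and 48 h and corrected against solvent control. Triplicate; LC50/LC90 by probit–log concentration regression.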

[7] = test system: Lipaphis erysimi; experiment: Insecticidal activity against Lipaphis erysimi (mustard aphids) assessed as increase in mortality after 48 hr; format: functional
[8] = test system: Lipaphis erysimi; experiment: Insecticidal activity against Lipaphis erysimi (mustard aphids) assessed as mortality at 50 mg/L after 24 hr; format: functional; conditions: in Brassica; summary of the method: as §3
[9] = test system: Culex quinquefasciatus; experiment: Insecticidal activity against fourth-instar larval stage of Culex quinquefasciatus assessed as increase in mortality after 24 hr; format: functional; summary of the method: as §2
[10] = test system: Culex quinquefasciatus; experiment: Insecticidal activity against fourth-instar larval stage of Culex quinquefasciatus assessed as mortality at 100 mg/L after 24 hr; format: functional; summary of the method: as §2
[11] = test system: Culex quinquefasciatus; experiment: Insecticidal activity against fourth-instar larval stage of Culex quinquefasciatus assessed as increase in mortality at 50 mg/L after 24 hr; format: functional, organism-based; summary of the method: as §1
[12] = Cytotoxicity against Spodoptera frugiperda (fall armyworm) Sf9 cells assessed as growth inhibition at 200 mg/L after 24 hr by MTT assay; format: functional; conditions: for inhibition of growth at 200 µg/mL: Spodoptera frugiperda, Sf9, 24 h, read-out: GI
Summary of the method: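 Sf9 cells kept at 27 °C in TC-199-MK with 10% FCS, L-glutamine and penicillin–streptomycin–neomycin. Log-phase cells in 96-well plates were exposed for 6, 12 or 24 h to compounds diluted in medium from a 1,000 mg/L DMSO stock, with 1% DMSO final; DMSO alone as control. MTT added for 3 h, formazan dissolved in DMSO, A570 read. Inhibition % = (Acontrol−Atreatment)/Acontrol×100. Run in triplicate.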

Structure (SMILES)	Activity [1]	Activity [2]	Activity [3]	mortality at 1 µg/mL [4]	other results
O=C(O)C1Cc2c([nH]c3ccccc23)CN1 (stereo unspecified)	Active	Active	Dose-dependent effect	< 34.9%	–
Cc1nc(C(=O)O)cc2c1[nH]c1ccccc12 [HARMAN-3-CARBOXYLIC ACID]	Active	Active	Dose-dependent effect	< 34.9%	–
COC(=O)c1cc2c([nH]c3ccccc32)c(C)n1	Active	Active	Dose-dependent effect	< 34.9%	–
COC(=O)C1Cc2c([nH]c3ccccc23)C(C(Cl)(Cl)Cl)N1 (stereo unspecified)	Active	Active	Dose-dependent effect	< 34.9%	growth inhibition (GI) [5]: inactive
COC(=O)C1Cc2c([nH]c3ccccc23)C(c2ccc(O)c(OC)c2)N1 (stereo unspecified)	Active	Active	Dose-dependent effect	< 34.9%	–
COC(=O)c1cc2c([nH]c3ccccc32)c(-c2ccccc2O)n1	Active	Active	Dose-dependent effect	< 34.9%	–
COC(=O)c1cc2c([nH]c3ccccc32)c(-c2ccccc2)n1	–	–	Dose-dependent effect	< 34.9%	mortality at 200 µg/mL [6]: 75.8%; LC90 [7]: 418.63 µg/mL (≈ 1380 µM); LC50 ([7]; Lipaphis erysimi, in Brassica, 48 h): 68 µg/mL (≈ 225 µM); mortality at 50 µg/mL [8]: 15.3%; LC90 [9]: 295.13 µg/mL (≈ 976 µM); LC50 ([9]; Culex quinquefasciatus, Instar larval stage, 24 h): 24 µg/mL (≈ 79.3 µM); mortality at 100 µg/mL [10]: 80.5%; Activity [11]: Active
COC(=O)c1cc2c([nH]c3ccccc32)c(-c2c(C)nn(-c3ccccc3)c2Cl)n1	Active	Active	Dose-dependent effect	< 34.9%	inhibition of growth at 200 µg/mL [12]: 60.9%
O=C(O)C1Cc2c([nH]c3ccccc23)C(C(Cl)(Cl)Cl)N1 (stereo unspecified)	Active	Active	Dose-dependent effect	< 34.9%	–
O=C(O)C1Cc2c([nH]c3ccccc23)C(c2ccccc2)N1 (stereo unspecified)	–	–	Dose-dependent effect	< 34.9%	mortality at 200 µg/mL [6]: 87.3%; LC90 [7]: 240.1 µg/mL (≈ 821 µM); mortality at 50 µg/mL [8]: 36.4%; LC90 [9]: 88.29 µg/mL (≈ 302 µM); mortality at 100 µg/mL [10]: 93.3%; Activity [11]: Active; inhibition of growth at 200 µg/mL [12]: 71.5%
COC(=O)C1Cc2c([nH]c3ccccc23)C(c2ccccc2)N1 (stereo unspecified)	Active	Active	Dose-dependent effect	< 34.9%	–
CC1NC(C(=O)O)Cc2c1[nH]c1ccccc21 (stereo unspecified)	Active	Active	Dose-dependent effect	< 34.9%	–
COC(=O)C1Cc2c([nH]c3ccccc23)C(C)N1 (stereo unspecified)	Active	Active	Dose-dependent effect	< 34.9%	–
COc1ccc2c(c1)[nH]c1c(C)nccc12 [HARMINE]	Active	Active	–	–	mortality at 200 µg/mL [6]: 49.6%; Imax [12]: 40.31%
COc1cc(C2NC(C(=O)O)Cc3c2[nH]c2ccccc32)ccc1O (stereo unspecified)	Active	Active	Dose-dependent effect	< 34.9%	–
COC(=O)c1cc2c([nH]c3ccccc32)c(-c2ccc(Cl)cc2)n1	Active	Active	Dose-dependent effect	< 34.9%	–
COC(=O)C1Cc2c([nH]c3ccccc23)CN1 (stereo unspecified)	Active	Active	Dose-dependent effect	< 34.9%	–

From ChEMBL document CHEMBL3045688, “Cytotoxic and insecticidal activities of derivatives of harmine, a natural insecticidal component isolated from Peganum harmala” (2010)
